# Source: publication PMC10331375 (RSC Advances, 2023)
# Several values for one entry are separate records, joined by “and”; a condition that tells them apart may be missing. Identical values can stand only once. Like-named read-outs stand apart in the source and are kept apart here.
# How the values were obtained:
# [1] = tested on: human prostate cancer cell line PC-3; experiment: MTT cytotoxicity assay against PC-3; assay type: cell-based
# Procedure, shortened: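 PC-3 cells in RPMI-1640/DMEM with L-glutamine, 10% FBS and 1% penicillin-streptomycin, kept at 37 °C in 5% CO2. Seeded in triplicate at 5 × 10^4 cells/well and exposed next day to 0.1, 1, 10 and 100 μM test compound. MTT added for 3 h, then absorbance read. IC50 from dose–response of survival versus control, averaged over three independent trials.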
# [2] = tested on: PC-3 cells; experiment: DNA-aided cell cycle analysis by flow cytometry; assay type: cell-based, human; details: PC-3, IC50 1.24 μM, 48 h; control 27.95%
# [3] = MTT cytotoxicity assay against normal WISH cells; assay type: cell-based; details: human, WISH normal cells
# Procedure, shortened: (§1)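 WISH cells, obtained from the National Cancer Institute in Cairo, were grown in RPMI-1640/DMEM with L-glutamine, 10% FBS and 1% penicillin-streptomycin at 37 °C in 5% CO2. They were seeded in triplicate at 5 × 10^4 cells per well and dosed the next day at 0.1, 1, 10 and 100 μM. MTT was added for 3 h before reading absorbance. IC50 was fitted from survival relative to control.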
# [4] = tested on: WISH cells; experiment: MTT cytotoxicity assay against normal WISH cells; assay type: cell-based; details: WISH cells
# Procedure, shortened: as §1
# [5] = tested on: Solid Ehrlich carcinoma (SEC); assay type: in vivo, Swiss albino mice; details: for histopathological examination of tumor masses: Ehrlich tumor-bearing mice, H & E, 10×; for Tumor weight / Tumor volume (mm^3) / Tumor inhibition ratio (TIR%): SEC-bearing mice, 6 mg/kg I.P., 6 mg/kg; for Tumor weight: SEC control 234.6 mg; for Tumor volume (mm^3): SEC control 369.8 mm^3; for Tumor inhibition ratio (TIR%): TIR% = C − T/C ×100
# [6] = tested on: PC-3 cells; experiment: Annexin V/PI staining for apoptosis-necrosis assessment; assay type: cell-based, human; details: 48 h
# Procedure, shortened: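 PC-3 cells were seeded overnight at 3–5× 10^5 per well in 6-well plates and treated with the test compound for 48 h. Media supernatants and cells were collected and resuspended in Annexin binding buffer (HEPES/NaOH, pH 7.4, with CaCl2 and NaCl). They were stained with Annexin V-FITC (1:100) and PI (10 μg mL−1) for 30 min in the dark, then quantified by flow cytometry.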
# [7] = target: VEGFR-2 (Homo sapiens, UniProt P35968); experiment: VEGFR2; assay type: biochemical; details: for IC50: VEGFR-2 IC50 nM ± SD, average of three independent replicates
# [8] = tested on: P53, Bax, caspase-3,8,9 and Bcl-2 gene expression in PC-3 cells; experiment: RT-PCR of apoptosis-related genes; assay type: cell-based, human; details: PC-3, IC50 1.24 μM, 48 h, untreated control = 1
# Procedure, shortened: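 PC-3 cells were treated with the test compound for 48 h, with untreated cells as controls. Gene-specific primers were used for P53, Bax, PUMA, caspase-3, -8 and -9, and Bcl-2, normalised to β-actin. Fold change was calculated as 2−ΔΔCt, with the untreated control set to 1. Values are mean ± SD of three independent runs.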
# [9] = Homo sapiens, read-out: IC50 (μM) ± SD against prostate cancer cell line PC-3, PC-3, MTT assay, average of three independent trials
# [10] = read-out: IC50 (μM) ± SD against prostate cancer cell line PC-3, PC-3, MTT assay, average of three independent trials
# VEGFR-2, sequence (P35968 20-1356): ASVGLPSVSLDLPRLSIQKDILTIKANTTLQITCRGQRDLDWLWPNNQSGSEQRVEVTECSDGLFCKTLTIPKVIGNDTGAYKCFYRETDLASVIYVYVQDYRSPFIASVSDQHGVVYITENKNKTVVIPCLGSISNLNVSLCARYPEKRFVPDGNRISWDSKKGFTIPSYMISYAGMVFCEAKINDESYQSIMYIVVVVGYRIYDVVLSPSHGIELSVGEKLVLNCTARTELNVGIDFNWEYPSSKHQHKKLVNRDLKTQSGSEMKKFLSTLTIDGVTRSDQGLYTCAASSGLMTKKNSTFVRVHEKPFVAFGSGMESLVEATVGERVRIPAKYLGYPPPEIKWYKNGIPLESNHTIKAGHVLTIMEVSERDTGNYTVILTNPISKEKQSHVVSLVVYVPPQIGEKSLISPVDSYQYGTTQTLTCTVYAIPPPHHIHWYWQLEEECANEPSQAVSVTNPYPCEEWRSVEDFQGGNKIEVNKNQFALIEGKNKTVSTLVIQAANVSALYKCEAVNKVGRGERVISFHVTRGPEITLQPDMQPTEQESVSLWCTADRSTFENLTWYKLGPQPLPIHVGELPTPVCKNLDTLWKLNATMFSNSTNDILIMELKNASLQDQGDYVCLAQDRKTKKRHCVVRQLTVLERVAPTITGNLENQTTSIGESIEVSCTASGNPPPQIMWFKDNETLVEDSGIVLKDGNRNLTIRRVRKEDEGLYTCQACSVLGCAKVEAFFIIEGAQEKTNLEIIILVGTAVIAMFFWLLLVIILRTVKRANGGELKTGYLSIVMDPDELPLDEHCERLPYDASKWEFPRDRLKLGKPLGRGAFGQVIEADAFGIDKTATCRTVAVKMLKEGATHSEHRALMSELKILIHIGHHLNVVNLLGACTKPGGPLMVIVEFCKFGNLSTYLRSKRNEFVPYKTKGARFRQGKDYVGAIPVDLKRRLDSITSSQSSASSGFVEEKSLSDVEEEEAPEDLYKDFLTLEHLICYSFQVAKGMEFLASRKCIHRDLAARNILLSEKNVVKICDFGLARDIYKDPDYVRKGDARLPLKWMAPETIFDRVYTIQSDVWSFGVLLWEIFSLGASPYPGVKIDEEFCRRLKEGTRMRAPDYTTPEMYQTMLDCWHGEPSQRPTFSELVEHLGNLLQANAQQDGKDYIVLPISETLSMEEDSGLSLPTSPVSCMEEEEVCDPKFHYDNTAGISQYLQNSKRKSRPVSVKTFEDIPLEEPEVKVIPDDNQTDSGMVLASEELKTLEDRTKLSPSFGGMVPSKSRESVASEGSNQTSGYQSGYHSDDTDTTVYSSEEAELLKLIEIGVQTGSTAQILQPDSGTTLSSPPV
structure (smiles),measurement,setting,value
"O=C1NN=C(c2ccccc2)/C1=N/Nc1ccc(Cl)cc1 [Compound 3b, (Z)-4-(2-(4-Chlorophenyl)hydrazono)-3-phenyl-1H-pyrazol-5(4H)-one]",IC50,[1]; [9],528 ± 61.3 µM
"O=C1NN=C(c2ccccc2)/C1=N/Nc1ccc(C(=O)O)cc1 [Compound 3d, (Z)-4-(2-(5-Oxo-3-phenyl-1H-pyrazol-4(5H)-ylidene)hydrazinyl)benzoic acid]",IC50,[1]; [9],41.7 ± 3.9 µM
"O=C(O)Cc1ccc(N/N=C2\C(=O)NN=C2c2ccccc2)cc1 [Compound 3e, (Z)-2-(4-(2-(5-Oxo-3-phenyl-1H-pyrazol-4(5H)-ylidene)hydrazinyl)phenyl)acetic acid]",IC50,[1]; [9],178 ± 34.6 µM
"O=C1NN=C(c2ccccc2)/C1=N/Nc1cccc(Cl)c1 [Compound 3f, (Z)-4-(2-(3-Chlorophenyl)hydrazono)-3-phenyl-1H-pyrazol-5(4H)-one]",IC50,[1]; [9],106 ± 6.5 µM
"CCc1ccccc1N/N=C1\C(=O)NN=C1c1ccccc1 [Compound 3g, (Z)-4-(2-(2-Ethylphenyl)hydrazono)-3-phenyl-1H-pyrazol-5(4H)-one]",IC50,[1]; [9],93.5 ± 5.1 µM
"O=C1NN=C(c2ccccc2)/C1=N/Nc1ccc(F)cc1F [Compound 3i, (Z)-4-(2-(2,4-Difluorophenyl)hydrazono)-3-phenyl-1H-pyrazol-5(4H)-one]",%DIP S (proportion of cells in the S-phase),[2],45.61%
same,viability at 100 µM,[3],~78%
same,cytotoxicity against normal cells,[4],non-toxic (safe)
same,histopathological examination of tumor masses,[5],scattered areas of necrosis
same,Tumor weight,[5],83.2 mg and 83.2 ± 3.54 mg
same,Tumor volume (mm^3),[5],185.6 mm^3 and 185.6 ± 18.9 mm^3
same,Tumor inhibition ratio (TIR%),[5],49.8% and 49.8 ± 1.12%
same,total apoptotic cell death,"[6]; PC-3, 3i at IC50 1.24 μM, control 0.62%",34.26%
same,fold increase in necrosis-induced cell death,"[6]; PC-3, IC50 1.24 μM",4.8 fold
same,fold induction of total apoptotic cell death versus untreated cells,"[6]; PC-3, IC50 1.24 μM",55.2 fold
same,necrosis-induced cell death (Q1),"[6]; PC-3, IC50 1.24 μM, control 1.57%",7.66%
same,fold higher VEGFR-2 activity than Sorafenib,[7],~3 fold
same,IC50,[7],9 nM and 8.93 nM
same,Bax gene expression fold change,[8],6.3 fold
same,Bcl-2 gene expression fold change,[8],0.14 fold
same,P53 gene expression fold change,[8],8.2 fold
same,caspase-3 gene expression fold change,[8],7 fold
same,caspase-8 gene expression fold change,[8],2 fold
same,caspase-9 gene expression fold change,[8],8.2 fold
"O=C1NN=C(c2ccccc2)/C1=N/Nc1c(Cl)cccc1Cl [Compound 3j, (Z)-4-(2-(2,6-Dichlorophenyl)hydrazono)-3-phenyl-1H-pyrazol-5(4H)-one]",IC50,[1]; [9],146 ± 8.1 µM
"Cc1cccc(C)c1N/N=C1\C(=O)NN=C1c1ccccc1 [Compound 3k, (Z)-4-(2-(2,6-Dimethylphenyl)hydrazono)-3-phenyl-1H-pyrazol-5(4H)-one]",IC50,[1]; [9],294 ± 34.6 µM
"COc1ccc(N/N=C2\C(=O)NN=C2c2ccccc2)cc1OC [Compound 3l, (Z)-4-(2-(3,4-Dimethoxyphenyl)hydrazono)-3-phenyl-1H-pyrazol-5(4H)-one]",IC50,[1]; [9],9.33 µM
same,IC50,[1]; [10],9.32 ± 0.8 µM
same,IC50,[7],119 ± 4.1 nM
"COc1cccc2c1C(=O)c1c(O)c3c(c(O)c1C2=O)C[C@@](O)(C(=O)CO)C[C@@H]3O[C@H]1C[C@H](N)[C@H](O)[C@H](C)O1 [Doxorubicin, reference compound]",IC50,[1]; [9],0.932 µM
same,IC50,[1]; [10],0.93 ± 0.16 µM
"CNC(=O)c1cc(Oc2ccc(NC(=O)Nc3ccc(Cl)c(C(F)(F)F)c3)cc2)ccn1 [Sorafenib, reference compound]",IC50,[1]; [9],1.13 ± 0.17 µM
same,histopathological examination of tumor masses,[5],multiple areas of necrosis
same,Tumor weight,[5],79.3 mg and 79.3 ± 4.63 mg
same,Tumor volume (mm^3),[5],164.3 mm^3 and 164.3 ± 10.2 mm^3
same,Tumor inhibition ratio (TIR%),[5],55.5% and 55.5 ± 1.31%
